In ChEMBL document CHEMBL1649442, “Genetic determinants of resistance to fusidic acid among clinical bacteremia isolates of Staphylococcus aureus” (2009):
In brackets after ≈: the same amount, converted by molar mass.

Key:
Assay type in all cases: functional
Staphylococcus aureus [1] = experiment: Antimicrobial activity against Staphylococcus aureus isolate 27856 expressing FusB and harboring pUB101 carrying cadX coding sequence by Etest
Staphylococcus aureus [2] = experiment: Antimicrobial activity against Staphylococcus aureus isolate 28416 expressing FusC by Etest
Staphylococcus aureus [3] = experiment: Antimicrobial activity against Staphylococcus aureus isolate 27980 expressing FusB and harboring pUB101 carrying cadX coding sequence by Etest
Staphylococcus aureus [4] = experiment: Antimicrobial activity against Staphylococcus aureus isolate 27971 expressing FusB and harboring pUB101 carrying cadX coding sequence by Etest
Staphylococcus aureus [5] = experiment: Antimicrobial activity against cadXD coding sequence deficient Staphylococcus aureus isolate 28332 expressing FusB by Etest
Procedure, shortened: (§1)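 Fusidic acid-resistant S. aureus bacteremia clinical isolates, originally from Statens Serum Institut. MIC read by Etest on Mueller-Hinton agar, following the manufacturer's instructions. Liquid cultures grown in LB at 37°C with shaking at 200 rpm. fusB and cadXD presence checked by PCR and sequencing.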

Staphylococcus aureus [6] = experiment: Antimicrobial activity against cadXD coding sequence deficient Staphylococcus aureus isolate 27980 expressing FusB by Etest; procedure, shortened: as §1
Staphylococcus aureus [7] = experiment: Antimicrobial activity against cadX coding sequence deficient Staphylococcus aureus isolate 28414 expressing FusC C90T mutant and harboring pMW2 by Etest
Staphylococcus aureus [8] = experiment: Antimicrobial activity against Staphylococcus aureus isolate 27731 expressing FusA Ala71Val, Asp189Gly, Pro406Leu mutant and harboring pMW2 carrying cadX coding sequence by Etest
Staphylococcus aureus [9] = experiment: Antimicrobial activity against cadX coding sequence deficient Staphylococcus aureus isolate 28335 expressing FusC C90T mutant and harboring pMW2 by Etest
Staphylococcus aureus [10] = experiment: Antimicrobial activity against cadXD coding sequence deficient Staphylococcus aureus isolate 27971 expressing FusB by Etest; procedure, shortened: as §1
Staphylococcus aureus [11] = experiment: Antimicrobial activity against Staphylococcus aureus isolate 28332 expressing FusB and harboring pUB101 carrying cadX coding sequence by Etest
Staphylococcus aureus [12] = experiment: Antimicrobial activity against cadXD coding sequence deficient Staphylococcus aureus isolate 27856 expressing FusB by Etest; procedure, shortened: as §1
Staphylococcus aureus [13] = experiment: Antimicrobial activity against Staphylococcus aureus isolate 27657 expressing FusC by Etest
Staphylococcus aureus [14] = experiment: Antimicrobial activity against Staphylococcus aureus RN4220 transformed with Staphylococcus aureus isolate 27624 carrying pUB101 expressing cadX coding sequence by Etest
Procedure, shortened: (§2)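 Plasmid DNA was extracted from each clinical bacteremia isolate after overnight growth in LB with 0.5% glycine, using lysostaphin/lysozyme/proteinase K lysis and alkaline lysis. It was electroporated into restriction-negative S. aureus RN4220 (2.3 kV, 25 μF, 100 Ω) and transformants were selected on NYE agar with ampicillin 1 μg/ml at 37°C. Fusidic acid MIC was read by Etest on Mueller-Hinton agar following the manufacturer's instructions.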

Staphylococcus aureus [15] = experiment: Antimicrobial activity against cadX coding sequence deficient Staphylococcus aureus isolate 28410 expressing FusC C90T mutant and harboring pMW2 by Etest
Staphylococcus aureus [16] = experiment: Antimicrobial activity against cadXD coding sequence deficient Staphylococcus aureus isolate 28444 expressing FusB by Etest; procedure, shortened: as §1
Staphylococcus aureus [17] = experiment: Antimicrobial activity against cadX coding sequence deficient Staphylococcus aureus isolate 28150 expressing FusC and harboring pMW2 by Etest
Staphylococcus aureus [18] = experiment: Antimicrobial activity against Staphylococcus aureus isolate 27624 expressing FusB and harboring pUB101 carrying cadX coding sequence by Etest
Staphylococcus aureus [19] = experiment: Antimicrobial activity against cadX coding sequence deficient Staphylococcus aureus isolate 27768 expressing FusA Leu461Ser mutant and harboring pMW2 by Etest
Staphylococcus aureus [20] = experiment: Antimicrobial activity against cadX coding sequence deficient Staphylococcus aureus isolate 28400 expressing FusC C90T mutant and harboring pMW2 by Etest
Staphylococcus aureus [21] = experiment: Antimicrobial activity against Staphylococcus aureus isolate 28362 expressing FusA Val90Ile mutant by Etest
Staphylococcus aureus [22] = experiment: Antimicrobial activity against Staphylococcus aureus isolate 28130 expressing FusA Leu461Ser mutant pMW2 carrying cadX coding sequence by Etest
Staphylococcus aureus [23] = experiment: Antimicrobial activity against Staphylococcus aureus isolate 28084 expressing FusC and harboring pMW2 carrying cadX coding sequence by Etest
Staphylococcus aureus [24] = experiment: Antimicrobial activity against cadXD coding sequence deficient Staphylococcus aureus isolate 27624 expressing FusB by Etest; procedure, shortened: as §1
Staphylococcus aureus [25] = experiment: Antimicrobial activity against Staphylococcus aureus RN4220 transformed with Staphylococcus aureus isolate 28332 carrying pUB101 cadX coding sequence by Etest; procedure, shortened: as §2
Staphylococcus aureus [26] = experiment: Antimicrobial activity against Staphylococcus aureus RN4220 transformed with Staphylococcus aureus isolate 27980 carrying pUB101 expressing cadX coding sequence by Etest; procedure, shortened: as §2
Staphylococcus aureus [27] = experiment: Antimicrobial activity against Staphylococcus aureus isolate 27844 expressing FusA Ala376Val, Leu461Phe, Asp463Gly, Ala655Pro mutant and harboring pMW2 carrying cadX coding sequence by Etest
Staphylococcus aureus [28] = experiment: Antimicrobial activity against cadX coding sequence deficient Staphylococcus aureus isolate 27962 expressing FusA Met453Ile mutant and harboring pMW2 by Etest
Staphylococcus aureus [29] = experiment: Antimicrobial activity against Staphylococcus aureus RN4220 transformed with Staphylococcus aureus isolate 27971 carrying pUB101 expressing cadX coding sequence by Etest; procedure, shortened: as §2
Staphylococcus aureus [30] = experiment: Antimicrobial activity against Staphylococcus aureus isolate 28444 expressing FusB and harboring pUB101 carrying cadX coding sequence by Etest
Staphylococcus aureus [31] = experiment: Antimicrobial activity against Staphylococcus aureus RN4220 transformed with Staphylococcus aureus isolate 28444 carrying pUB101 expressing cadX coding sequence by Etest; procedure, shortened: as §2
Staphylococcus aureus [32] = experiment: Antimicrobial activity against Staphylococcus aureus RN4220 transformed with Staphylococcus aureus isolate 27856 carrying pUB101 expressing cadX coding sequence by Etest; procedure, shortened: as §2

SMILES: CC(=O)O[C@H]1C[C@@]2(C)[C@@H](C[C@@H](O)[C@H]3[C@@]4(C)CC[C@@H](O)[C@@H](C)[C@@H]4CC[C@@]32C)/C1=C(\CCC=C(C)C)C(=O)O [FUSIDIC ACID]
- MIC (Staphylococcus aureus [1]): 8 µg/mL (≈ 15.5 µM)
- MIC (Staphylococcus aureus [2]): 8 µg/mL (≈ 15.5 µM)
- MIC (Staphylococcus aureus [3]): 12 µg/mL (≈ 23.2 µM)
- MIC (Staphylococcus aureus [4]): 8 µg/mL (≈ 15.5 µM)
- MIC (Staphylococcus aureus [5]): 0.125 µg/mL (≈ 0.242 µM)
- MIC (Staphylococcus aureus [6]): 0.094 µg/mL (≈ 0.182 µM)
- MIC (Staphylococcus aureus [7]): 6 µg/mL (≈ 11.6 µM)
- MIC (Staphylococcus aureus [8]): 8 µg/mL (≈ 15.5 µM)
- MIC (Staphylococcus aureus [9]): 8 µg/mL (≈ 15.5 µM)
- MIC (Staphylococcus aureus [10]): 0.094 µg/mL (≈ 0.182 µM)
- MIC (Staphylococcus aureus [11]): 12 µg/mL (≈ 23.2 µM)
- MIC (Staphylococcus aureus [12]): 0.094 µg/mL (≈ 0.182 µM)
- MIC (Staphylococcus aureus [13]): 8 µg/mL (≈ 15.5 µM)
- MIC (Staphylococcus aureus [14]): 8 µg/mL (≈ 15.5 µM)
- MIC (Staphylococcus aureus [15]): 6 µg/mL (≈ 11.6 µM)
- MIC (Staphylococcus aureus [16]): 0.064 µg/mL (≈ 0.124 µM)
- MIC (Staphylococcus aureus [17]): 8 µg/mL (≈ 15.5 µM)
- MIC (Staphylococcus aureus [18]): 6 µg/mL (≈ 11.6 µM)
- MIC (Staphylococcus aureus [19]): 8 µg/mL (≈ 15.5 µM)
- MIC (Staphylococcus aureus [20]): 6 µg/mL (≈ 11.6 µM)
- MIC (Staphylococcus aureus [21]): 8 µg/mL (≈ 15.5 µM)
- MIC (Staphylococcus aureus [22]): 6 µg/mL (≈ 11.6 µM)
- MIC (Staphylococcus aureus [23]): 12 µg/mL (≈ 23.2 µM)
- MIC (Staphylococcus aureus [24]): 0.094 µg/mL (≈ 0.182 µM)
- MIC (Staphylococcus aureus [25]): 8 µg/mL (≈ 15.5 µM)
- MIC (Staphylococcus aureus [26]): 8 µg/mL (≈ 15.5 µM)
- MIC (Staphylococcus aureus [27]): 256 µg/mL (≈ 495 µM)
- MIC (Staphylococcus aureus [28]): 4 µg/mL (≈ 7.74 µM)
- MIC (Staphylococcus aureus [29]): 8 µg/mL (≈ 15.5 µM)
- MIC (Staphylococcus aureus [30]): 12 µg/mL (≈ 23.2 µM)
- MIC (Staphylococcus aureus [31]): 8 µg/mL (≈ 15.5 µM)
- MIC (Staphylococcus aureus [32]): 8 µg/mL (≈ 15.5 µM)
